Screens as filed in PubChem.
Cl transport mod: KCC2 cotransporter modulators, thallium flux, primary screen, cell-based, HEK293 KCC2, FluoZin-2 fluorescence, MLSMR | 2.2% of 190,000 active | KCC2 cells, thallium flux FluoZin-2 fluorescence | B-score of Tl+ flux slope (higher = more flux/activation; lower = inhibition) at 10 µM | Solute carrier family 12 member 5 (Homo sapiens), Q9H2X9;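 active = thallium flux slope and its plate-corrected score both differing from the plate sample mean at a set confidence after two filtering rounds, in either direction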;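 note: slope of fluorescence scaled to starting intensity during 10 to 20 s after thallium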
ROMK mod: ROMK potassium channel modulators, primary screen, cell-based, thallium flux, MLSMR library. AID 1918, 2009. B-score at 10 µM. Tet-inducible ROMK, thallium flux fluorescence; actives lie on both sides. ATP-sensitive inward rectifier potassium channel 1 (Homo sapiens), P48048. 2% of 130,000 active;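 active = signal ratio slope over the read window, or its plate-corrected B-score, at least 3 SD from the plate mean, either direction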;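 note: B-score of the F/F0 ratio slope over 7 to 12 s after thallium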
Target sequence (P48048 whole entry, looked up): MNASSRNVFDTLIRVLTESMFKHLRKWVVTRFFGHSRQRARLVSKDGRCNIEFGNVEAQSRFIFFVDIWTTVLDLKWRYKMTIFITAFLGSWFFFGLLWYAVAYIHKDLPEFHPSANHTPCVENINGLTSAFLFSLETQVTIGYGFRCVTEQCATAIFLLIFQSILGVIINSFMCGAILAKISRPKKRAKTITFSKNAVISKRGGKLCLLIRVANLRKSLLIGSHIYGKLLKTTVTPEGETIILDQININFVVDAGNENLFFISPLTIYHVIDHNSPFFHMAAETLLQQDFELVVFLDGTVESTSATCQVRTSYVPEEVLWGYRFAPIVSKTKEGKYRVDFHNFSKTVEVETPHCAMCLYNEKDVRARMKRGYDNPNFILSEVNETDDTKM
MT stabilizer: microtubule stabilizers in HeLa cells, primary screen, imaging, high-content imaging; HeLa tubulin immunostaining HCS, 24 h; share of cells brighter than vehicle mean+2SD; % tubulin-high responders, % at 10 µM; 0.83% of 200,000 active;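 active = plate Z-score above 3 for both tubulin-high and condensed-nucleus cell shares, with cell loss under 80%, at 10 µM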;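 note: anti alpha tubulin signal scored within the nucleus-defined area of each cell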
b-catenin transl: modulators of beta-catenin nuclear translocation, primary screen, imaging, HeLa cells, immunofluorescence, high-content; nuclear translocation activity, % at 5 µM; AID 1665, 2009; 0.3% of 190,000 active;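 active = nuclear translocation activity above 50% at 5 µM, with a well cell count of 50 or more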;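 note: per-cell ratio of nuclear to cytoplasmic median beta-catenin stain intensity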
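assay system = human HeLa cells, endogenous beta-catenin | times = compound treatment 24 h, 37°C, 5% CO2 | detection = Anti-beta-catenin immunofluorescence on PFA-fixed, Triton-permeabilized cells, DAPI nuclei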
Redox H2O2 prof: compounds producing H2O2 with reducing agent – biochemical, NIH compound library profiling, artefact control for MLSCN library redox annotation, primary screen; DTT-dependent redox cycling H2O2, phenol red/HRP absorbance; 100% = 100 µM peroxide control, 0% = buffer; activation, % at 10 µM; 0.03% of 200,000 active;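 active = activation of at least 50% relative to the plate's high and low controls in the primary single-dose screen; inactive = activation below 50%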;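 note: compound incubated with DTT at 0.8 mM final as the reducing agent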
Of the large screens only hits and unclear results are named; the others gave an inactive call. Hits are enriched below; roughly 3.7% of the tested compounds scored in any of these assays.

CCNC(=O)c1ccccc1SCc1ccccc1	none
COCCNC(=O)/C(C#N)=C/c1ccc(O)cc1	none (no result: ROMK mod, MT stabilizer, Redox H2O2 prof)
CCOC(=O)c1csc(NC(=O)c2cc(=O)c3ccccc3o2)n1	none
N#Cc1nc(Cc2cccc3ccccc23)oc1NCCN1CCCCC1	Cl transport mod -4.3, ROMK mod -5.6
NS(=O)(=O)c1ccc(NC2=CC(c3ccc([N+](=O)[O-])cc3)N(c3ccc(S(N)(=O)=O)cc3)C2=O)cc1 (configuration not stated)	none (no result: ROMK mod, MT stabilizer, Redox H2O2 prof)
COc1ccc(C(=O)NC(=S)NC(C)(C)C)cc1Br	Cl transport mod 4.1 (no result: ROMK mod)
COc1ccccc1CN(Cc1cc2cc(C)ccc2[nH]c1=O)Cc1nnnn1CC1CCCO1 (configuration not stated)	none
CCc1nc(N2CCCCC2C)c2oc3ccccc3c2n1 (configuration not stated)	MT stabilizer 31.3, b-catenin transl 113.7 (no result: ROMK mod)
O=C(Nc1ccccc1C(=O)N/N=C/c1ccco1)c1ccccc1	Cl transport mod 7.8
COc1ccc(/C=C2\CCC/C(=C\C=N\N(C)C)C2=O)cc1	MT stabilizer 20
Clc1ccccc1-c1nnc2sc(CCc3ccccc3)nn12	Cl transport mod -3.4
Cc1cc(Nc2nc(Cl)c(Cl)cc2Cl)n(-c2ccccc2)n1	MT stabilizer 17.1
CC(=O)n1cc(C(C[N+](=O)[O-])SCCN)c2ccccc21 (configuration not stated)	MT stabilizer 26 (no result: ROMK mod)
Cc1ccc(CSc2nnc(-c3ccc(NS(=O)(=O)c4ccccc4)cc3)o2)cc1	none
Cc1cc(C)cc(C(=O)/C=C2\NC(=O)CS2)c1	Cl transport mod 6.4 (no result: ROMK mod)
c1ccc(-c2nnc3sc(-c4csc5c4CCCC5)nn23)cc1	MT stabilizer 21 (no result: Cl transport mod)
Cc1ccc(-n2c(C)nc3c(cnn3-c3ccccc3Cl)c2=O)cc1C	none (no result: b-catenin transl)
O=C(Cc1csc(Nc2nc(=S)[nH]c3ccccc23)n1)NCc1ccccc1Cl	none (no result: ROMK mod, b-catenin transl)
O=C(Nc1cccc(-c2nnc(-c3ccco3)o2)c1)c1ccccc1	none
O=C(NCC1COc2ccccc2O1)C1CCCN(S(=O)(=O)c2cccc3nsnc23)C1 (configuration not stated)	ROMK mod -2.5 (no result: Cl transport mod)
Oc1c(C(c2cccs2)N2CCN(c3ccccc3)CC2)ccc2cccnc12 (configuration not stated)	none
COc1ccccc1OP(=O)(O)Oc1ccccc1OC	none
O=Cc1ccc2noc(-c3ccc(F)cc3)c2c1	ROMK mod -3.1
CNC(=O)C1CC(=O)N(Cc2ccc(OC)c(OC)c2)C(=Nc2ccc(OC)cc2)S1 (configuration not stated)	none (no result: ROMK mod)
CC(C)Cn1c(=O)c(C2=NS(=O)(=O)c3ccccc3N2)c(O)c2ccccc21	Cl transport mod 8.8 (no result: ROMK mod, b-catenin transl)
CCC(C)[C@H](NC(=O)N1CCC(C)CC1)C(=O)OC (some centres not stated)	none (no result: ROMK mod, MT stabilizer, Redox H2O2 prof)
O=C(O)CCC(=O)NNC(=O)c1ccc([N+](=O)[O-])cc1	none (no result: Cl transport mod, ROMK mod, MT stabilizer, Redox H2O2 prof)
COc1ccc2nc(N=Nc3ccc(O)c4ccccc34)sc2c1	Cl transport mod 18 (no result: ROMK mod)
O=C(/C=C/c1cccc([N+](=O)[O-])c1)Nc1cccc(NC(=O)c2ccco2)c1	none (no result: ROMK mod)
CCc1nc(N2CCN(Cc3ccc4c(c3)OCO4)CC2)c2oc3ccccc3c2n1	MT stabilizer 48.2, b-catenin transl 115.5 (no result: ROMK mod)
CCOc1ccc(N2C(=O)CC(Sc3nc4ccc(OCC)cc4s3)C2=O)cc1 (configuration not stated)	none (no result: ROMK mod, b-catenin transl)
CCCCCCCCNc1ncnc2ccccc12	none (no result: Cl transport mod)
O=C(O)CCCNc1ccc(S(=O)(=O)N2CCCCC2)cc1	none
O=C(Nc1ccccc1C(=O)O)c1cccc(NC(=O)c2ccc(Br)o2)c1	Cl transport mod -3.25
CCOc1ccc(Nc2oc(-c3ccc(Cl)cc3)nc2C#N)cc1	MT stabilizer 32.8 (no result: ROMK mod)
CN(C)CCn1c(=S)[nH]c2ncccc2c1=O	none
COC(=O)C1C/C(=N\NS(=O)(=O)c2ccc(C)cc2)c2ccsc2C1 (configuration not stated)	none
O=S(=O)(Oc1ccccc1N1CCCCC1)c1ccccc1	none (no result: ROMK mod, MT stabilizer, Redox H2O2 prof)
Cc1cccc2sc(NC(=O)Cn3cccc3)nc12	Cl transport mod 12 (no result: ROMK mod)
Oc1c(Cl)cc(Cl)cc1Sc1cc(Cl)cc(Cl)c1O	Cl transport mod 37 (no result: ROMK mod, b-catenin transl)
COc1ccc(NC(=O)CSc2nc3ccccc3c3nc4ccccc4n23)cc1	MT stabilizer 25.0
Cc1cc(C)nc(N2CCCC(C(=O)NCc3ccccc3)C2)n1 (configuration not stated)	none
O=C(N/N=C/c1ccc2c(c1)OCO2)c1cc(-c2ccccc2)nc2ccccc12	MT stabilizer 29
CCN(CC)c1ccc(N=Cc2ccc(N(CC)CC)cc2O)cc1	none (no result: Cl transport mod, ROMK mod)
COc1ccccc1NC(=O)c1ccc(-c2ccc(Br)cc2)o1	MT stabilizer 38.6 (no result: Cl transport mod)
COc1cc(/C=C2\SC(=S)NC2=O)ccc1OS(=O)(=O)c1ccccc1	Cl transport mod 80
CCC(O)CNC(=O)NC(=C(Cl)Cl)c1ccc(C)c(F)c1 (configuration not stated)	none
Cc1ccccc1OCC(=O)NNC(=O)Nc1ccc(Cl)cc1	b-catenin transl 76 (no result: Cl transport mod, ROMK mod)
CC1=NNC(=O)/C1=C\c1cn(-c2ccccc2)nc1-c1ccc(F)cc1	MT stabilizer 22
Cc1cccc(/C=C/C(=O)c2ccc(NC3=NCCCS3)cc2)c1	none (no result: ROMK mod)
CC(C)Oc1cccc(C(=O)NC(=S)Nc2ccccc2)c1	Cl transport mod 45.6 (no result: ROMK mod)
CN1CCN(c2nc(-c3ccccc3)nc(-c3ccccc3)c2C#N)CC1	MT stabilizer 9.8
COc1ccc(/C=C2/S/C(=N/S(=O)(=O)Cc3ccccc3)NC2=O)cc1OC	none (no result: ROMK mod, MT stabilizer, Redox H2O2 prof)
O=C(CSc1nc2ccccc2c(=O)n1Cc1ccco1)NCc1ccccc1	Cl transport mod 4 (no result: b-catenin transl)
Cc1nc(N2CCN(S(=O)(=O)c3ccc(F)cc3)CC2)c2c(-c3cccs3)csc2n1	none
O=C(Cc1c[nH]c2ccccc12)NCc1ccc(Cl)cc1Cl	none
COc1ccc(-c2nnc(NC(=O)c3ccc(S(=O)(=O)N4COCC4(C)C)cc3)o2)cc1	Cl transport mod 8.2 (no result: ROMK mod)
CCN(CC)c1ccc(/C=N/N=C(N)N)c(O)c1	b-catenin transl 77
Cn1c(=O)c2c(ncn2CC(O)CNc2cccc(Cl)c2)n(C)c1=O (configuration not stated)	none
COc1ccc(C2=NOC(C(=O)NCc3ccccc3)C2)cc1 (configuration not stated)	b-catenin transl 154 (no result: ROMK mod)
CC1=Nc2ccccc2N=C(NC(=O)CSC(=S)N2CCCCC2)C1c1ccccc1 (configuration not stated)	none (no result: MT stabilizer, Redox H2O2 prof)
O=c1cc(-c2ccccc2)[nH]c2nc3ccccc3n12	MT stabilizer 44 (no result: ROMK mod)
COc1ccc(C(=O)Nc2ccc3[nH]c(-c4cccc(OC)c4)cc(=O)c3c2)cc1	MT stabilizer 31.9, b-catenin transl 55.7
